From ChEMBL document CHEMBL4014341, “Discovery of a Human Neuromedin U Receptor 1-Selective Hexapeptide Agonist with Enhanced Serum Stability” (J Med Chem, 2017) come the findings set out here.

The source made the active and inactive calls. The rule behind the calls is not given here. Square brackets hold non-standard residues; d marks the D form. Peptide text beside a SMILES is read from it. * marks the point of attachment. αMeW = C[C@](N)(Cc1c[nH]c2ccccc12)C(=O)O; Dip = N[C@H](C(=O)O)C(c1ccccc1)c1ccccc1; Phe(3-F) = N[C@@H](Cc1cccc(F)c1)C(=O)O; Phe(4-F) = N[C@@H](Cc1ccc(F)cc1)C(=O)O; Acetyl(2-thienyl) = O=C(Cc1cccs1)*

In one data set the test system is Serum. Nature of the data set: Drug level in rat serum treated with (S)-2-((S)-2-((S)-1-((S)-2-((S)-2-((S)-3-(1H-indol-3-yl)-2-(2-(thiophen-2-yl)acetamido)propanamido)-3-(1H-indol-2-yl)propanamido)-5-guanidinopentanoyl)pyrrolidine-2-carboxamido)-5-guanidinopentanamido)succinamide at 1 mM after 120 mins by RP-HPLC analysis. Format: ADME, cell-free. The following applies: 2 h, 1000 µM.

For data set [1], the target named is T1, Neuromedin-U receptor 1 (Mus musculus, UniProt O55040).
T1 sequence (O55040 whole entry): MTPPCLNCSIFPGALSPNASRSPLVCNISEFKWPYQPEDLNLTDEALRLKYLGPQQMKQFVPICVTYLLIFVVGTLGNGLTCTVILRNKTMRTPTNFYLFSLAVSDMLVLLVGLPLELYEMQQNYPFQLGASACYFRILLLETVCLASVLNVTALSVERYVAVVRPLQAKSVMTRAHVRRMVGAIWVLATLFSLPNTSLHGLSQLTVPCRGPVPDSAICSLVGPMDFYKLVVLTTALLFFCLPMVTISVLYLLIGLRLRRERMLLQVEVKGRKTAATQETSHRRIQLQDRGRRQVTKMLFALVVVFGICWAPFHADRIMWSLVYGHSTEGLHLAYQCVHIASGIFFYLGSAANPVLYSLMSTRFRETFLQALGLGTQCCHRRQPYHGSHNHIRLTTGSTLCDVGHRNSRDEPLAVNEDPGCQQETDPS
Nature of the data set: Agonist activity at mouse NMUR1 expressed in HEK293 cells assessed as induction of calcium mobilization after 18 hrs by Fluo-4 AM dye based FLIPR assay. Format: functional, cell-based. For orientation: A change in cytosolic calcium serves as a functional read-out for many receptors and channels.

In data set [2] the target is T2, Neuromedin-U receptor 1 (Homo sapiens, UniProt Q9HB89).
T2 sequence (Q9HB89 whole entry): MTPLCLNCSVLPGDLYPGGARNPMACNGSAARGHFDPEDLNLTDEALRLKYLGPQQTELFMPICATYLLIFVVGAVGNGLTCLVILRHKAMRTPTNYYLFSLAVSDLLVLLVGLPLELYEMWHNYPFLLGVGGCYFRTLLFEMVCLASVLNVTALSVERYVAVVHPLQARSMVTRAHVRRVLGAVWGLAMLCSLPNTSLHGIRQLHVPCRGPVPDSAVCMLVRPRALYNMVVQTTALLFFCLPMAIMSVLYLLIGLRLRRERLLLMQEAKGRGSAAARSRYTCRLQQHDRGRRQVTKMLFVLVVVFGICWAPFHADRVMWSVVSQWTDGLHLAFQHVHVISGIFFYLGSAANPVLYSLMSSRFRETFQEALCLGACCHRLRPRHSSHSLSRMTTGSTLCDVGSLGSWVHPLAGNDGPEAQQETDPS
Kind of data set: Agonist activity at human NMUR1 expressed in CHO cells assessed as induction of Ca2+ flux after 18 hrs by Fluo-4 AM dye based FLIPR assay. Format: functional, cell-based. The gist of the method: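 CHO cells stably expressing human NMUR1 or NMUR2 were seeded at 2.0 × 10^4/well. After 18 h they were loaded 40 min with 4 μM Fluo-4 AM in HBSS/10 mM HEPES/2.5 mM probenecid pH 7.4 with 1% FCS, then washed. Peptides in buffer with 0.05% BSA/0.001% Triton X-100 were tested at 10−12−10−6 M in triplicate. Calcium flux was read by FLIPR from the maximal value, and EC50 was obtained by curve fitting.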

For another data set, the species on record is Rattus norvegicus. Nature of the data set: Stability in rat serum at 1 mM at 120 mins by RP-HPLC/MS analysis.
Data set [3] has as its target T3, Neuromedin-U receptor 1 (Homo sapiens) (UniProt Q9HB89).
T3 sequence (whole entry): T2 sequence (Q9HB89 whole entry)
Kind of data set: Agonist activity at human NMUR1 expressed in CHO cells assessed as induction of Ca2+ flux at 100 nM after 18 hrs by Fluo-4 AM dye based FLIPR assay relative to NMU. It counts as functional, cell-based. An outline of the steps: (§1)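 Human NMUR1 or NMUR2 stably expressed in CHO cells was assayed by Fluo-4 AM (4 μM, 40 min) FLIPR calcium flux, with cells seeded 18 h before. Peptides were tested at single concentrations of 0.1, 10 or 100 nM. Maximal response is expressed as % of hNMU at 1000 nM (=100%).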

In data set [4] the target is Neuromedin-U receptor 2 (Homo sapiens) (UniProt Q9GZQ4). Nature of the data set: Agonist activity at human NMUR2 expressed in CHO cells assessed as induction of Ca2+ flux at 100 nM after 18 hrs by Fluo-4 AM dye based FLIPR assay relative to NMU. It counts as functional, cell-based. An outline of the steps: as §1
Chain of Neuromedin-U receptor 2 (Homo sapiens) (Q9GZQ4 whole entry): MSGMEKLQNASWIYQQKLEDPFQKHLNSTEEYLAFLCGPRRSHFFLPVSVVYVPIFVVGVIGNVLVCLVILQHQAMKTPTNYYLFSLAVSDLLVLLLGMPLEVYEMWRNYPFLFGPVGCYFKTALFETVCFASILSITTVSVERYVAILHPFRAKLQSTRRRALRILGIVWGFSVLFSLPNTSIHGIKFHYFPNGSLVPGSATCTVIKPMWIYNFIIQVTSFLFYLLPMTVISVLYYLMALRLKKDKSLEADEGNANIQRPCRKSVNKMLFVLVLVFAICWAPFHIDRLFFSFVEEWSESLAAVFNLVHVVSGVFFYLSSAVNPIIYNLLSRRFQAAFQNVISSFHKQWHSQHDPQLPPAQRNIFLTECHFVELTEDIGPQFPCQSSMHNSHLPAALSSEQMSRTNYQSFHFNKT
The target in data set [5] is T3, Neuromedin-U receptor 1 (Homo sapiens). Nature of the data set: Agonist activity at human NMUR1 expressed in CHO cells assessed as induction of Ca2+ flux at 0.1 to 10 nM after 18 hrs by Fluo-4 AM dye based FLIPR assay relative to NMU. Format: functional, cell-based. An outline of the steps: as §1
For data set [6], the target named is Neuromedin-U receptor 2 (Homo sapiens) (UniProt Q9GZQ4). Nature of the data set: Agonist activity at human NMUR2 expressed in CHO cells assessed as induction of Ca2+ flux at 0.1 to 10 nM after 18 hrs by Fluo-4 AM dye based FLIPR assay relative to NMU. It counts as functional, cell-based. The gist of the method: as §1
Data set [7] is described as follows: AUC in Wistar rat at 1 mg, iv up to 240 mins by LC/MS analysis. The following applies: in vivo. It counts as ADME, organism-based. The arrangement: dose 1 mg, time < 4 hr, route intravenous.
Data set [8] can be described thus: Clearance in Wistar rat at 1 mg, iv up to 240 mins by LC/MS analysis. Format: ADME, organism-based. The following applies: in vivo.
A short description of data set [9]: MRT in Wistar rat at 1 mg, iv by LC/MS analysis. Format: ADME, organism-based. The following applies: in vivo.
Data set [10] has as its target Neuromedin-U receptor 2 (Homo sapiens) (UniProt Q9GZQ4). Kind of data set: Agonist activity at human NMUR2 expressed in CHO cells assessed as induction of Ca2+ flux at 0.1 uM after 18 hrs by Fluo-4 AM dye based FLIPR assay relative to NMU. It counts as functional, cell-based. An outline of the steps:
as §1

The next data set deals with Prothrombin (Homo sapiens, UniProt P00734). Kind of data set: Drug metabolism in human serum treated with (S)-2-((S)-1-((S)-2-((S)-2-((S)-3-(1H-indol-3-yl)-2-(2-(thiophen-2-yl)acetamido)propanamido)-3-(1H-indol-3-yl)-2-methylpropanamido)-5-guanidinopentanoyl)pyrrolidine-2-carboxamido)-5-guanidinopentanoic acid assessed as thrombin-mediated metabolite formation at 1 mM after 120 mins by RP-HPLC analysis. Format: ADME. The following applies: 2 h, 1000 µM.

As to `O=C(Cc1cccs1)N[C@@H](Cc1c[nH]c2ccccc12)C(=O)N[C@@H](Cc1c[nH]c2ccccc12)C(=O)O`, the Drug metabolism entry in the data set on Serum is “Metabolite_Detected”.

As usually defined, the EC50 is the concentration that produces a half-maximal response. For the compound `CC(C)C[C@H](NC(=O)[C@H](Cc1ccccc1)NC(=O)[C@H](Cc1ccc(O)cc1)NC(=O)CNC(=O)[C@H](CCCCN)NC(=O)[C@H](CO)NC(=O)[C@H](CCC(N)=O)NC(=O)CNC(=O)[C@@H](NC(=O)[C@H](CO)NC(=O)[C@@H]1CCCN1C(=O)[C@H](CO)NC(=O)[C@H](CCC(N)=O)NC(=O)[C@H](Cc1ccc(O)cc1)NC(=O)[C@H](CCC(=O)O)NC(=O)[C@H](C)NC(=O)[C@H](CCCCN)NC(=O)[C@@H](N)Cc1ccccc1)C(C)C)C(=O)N[C@@H](Cc1ccccc1)C(=O)N[C@@H](CCCNC(=N)N)C(=O)N1CCC[C@H]1C(=O)N[C@@H](CCCNC(=N)N)C(=O)N[C@@H](CC(N)=O)C(N)=O` (H-FKAEYQSPSVGQSKGYFLFRPRN-NH2), the concentration giving a half-maximal response (EC50) at Neuromedin-U receptor 1 [1] was determined as 420 pM.

On to `CC(C)C[C@H](NC(=O)[C@H](Cc1ccccc1)NC(=O)[C@H](Cc1ccc(O)cc1)NC(=O)CNC(=O)[C@H](CCCNC(=N)N)NC(=O)[C@H](CO)NC(=O)[C@H](CCC(N)=O)NC(=O)[C@H](CO)NC(=O)[C@H](C)NC(=O)[C@H](Cc1ccccc1)NC(=O)[C@@H]1CCCN1C(=O)[C@H](CO)NC(=O)[C@H](CCC(N)=O)NC(=O)[C@H](Cc1ccccc1)NC(=O)[C@H](CCC(=O)O)NC(=O)[C@H](CCC(=O)O)NC(=O)[C@H](CC(=O)O)NC(=O)[C@@H](NC(=O)[C@H](CCCNC(=N)N)NC(=O)[C@@H](N)Cc1ccccc1)C(C)C)C(=O)N[C@@H](Cc1ccccc1)C(=O)N[C@@H](CCCNC(=N)N)C(=O)N1CCC[C@H]1C(=O)N[C@@H](CCCNC(=N)N)C(=O)N[C@@H](CC(N)=O)C(N)=O` (H-FRVDEEFQSPFASQSRGYFLFRPRN-NH2), for which, at Neuromedin-U receptor 1 [2], the EC50 worked out at 170 pM.

As for `N=C(N)NCCC[C@H](NC(=O)[C@@H]1CCCN1C(=O)[C@H](CCCNC(=N)N)NC(=O)[C@H](Cc1c[nH]c2ccccc12)NC(=O)[C@H](Cc1c[nH]c2ccccc12)NC(=O)Cc1cccs1)C(=O)O` ({Acetyl(2-thienyl)}-WWRPR-OH), in the data set with Serum, the Drug metabolism result was “Metabolite_Detected”. For the same compound, the amount remaining at 2 h, 1000 µM in the data set filed under Rattus norvegicus was found to be 52%.

As to `N=C(N)NCCC[C@H](NC(=O)[C@@H]1CCCN1C(=O)[C@H](CCCNC(=N)N)NC(=O)[C@@H](NC(=O)[C@H](Cc1c[nH]c2ccccc12)NC(=O)Cc1cccs1)C(c1ccccc1)c1ccccc1)C(=O)N[C@@H](CC(N)=O)C(N)=O` ({Acetyl(2-thienyl)}-W[Dip]RPRN-NH2), the outcome in [3] and in [4] was inactive.

One may read the AUC as the area under the concentration-time curve, a measure of exposure. Read a low AUC as less exposure. One may read the clearance as a measure of how efficiently the substance is removed, as volume per time. By MRT is commonly meant the average time that molecules of a dose stay in the body. As to `N=C(N)NCCC[C@H](NC(=O)[C@@H]1CCCN1C(=O)[C@H](CCCNC(=N)N)NC(=O)[C@H](Cc1ccc(F)cc1)NC(=O)[C@H](Cc1c[nH]c2ccccc12)NC(=O)Cc1cccs1)C(=O)N[C@@H](CC(N)=O)C(N)=O` ({Acetyl(2-thienyl)}-W[Phe(4-F)]RPRN-NH2), the outcome in data set [5] and in [6] was Active. Also, in data set [7], the area under the curve (AUC) at 4 h is 5300 ng·h/mL. The compound also came in with a clearance in [8] of 3.19 mL/min. The MRT in [9] was 11.5 min.

Take `C[C@@](Cc1c[nH]c2ccccc12)(NC(=O)[C@H](Cc1c[nH]c2ccccc12)NC(=O)Cc1cccs1)C(=O)N[C@@H](CCCNC(=N)N)C(=O)N1CCC[C@H]1C(=O)N[C@@H](CCCNC(=N)N)C(=O)O` ({Acetyl(2-thienyl)}-W[αMeW]RPR-OH): the result in [5] was Active. Also, the outcome in data set [10] was inactive. Besides, the Drug metabolism entry on Prothrombin is given as “Metabolite_Detected”. Further, the fraction remaining at 2 h, 1000 µM in the data set filed under Rattus norvegicus amounted to 101%.

Turning to `N=C(N)NCCC[C@H](NC(=O)[C@@H]1CCCN1C(=O)[C@H](CCCNC(=N)N)NC(=O)[C@H](Cc1cccc(F)c1)NC(=O)[C@H](Cc1c[nH]c2ccccc12)NC(=O)Cc1cccs1)C(=O)N[C@@H](CC(N)=O)C(N)=O` ({Acetyl(2-thienyl)}-W[Phe(3-F)]RPRN-NH2), the result in [5] and in [6] was Active.
